The structures appear in SMILES notation. Activity calls are given as the source filed them. No cut-off for these calls is given here.

For assay [1], the target named is Acyl-protein thioesterase 1 (Homo sapiens) (UniProt O75608). As to the kind of experiment: Inhibition of LYPLA1 binding to FP-biotin in [12C][14N]-lysine, arginine and [13C6][15N2]-lysine, arginine labeled HEK293T cells at 20 uM after 1 hr by isotopic activity-based protein profiling-MudPIT assay. It is filed as cell-based. The conditions noted are these: HEK-293T. The method in brief:
(§1)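 SILAC HEK 293T: light cells (12C14N-Lys/Arg) treated with compound, heavy cells (13C6 15N2-Lys/Arg) with DMSO, 1 h at 37 °C. Proteomes were mixed 1:1 (0.5 mg each) and labeled with FP-biotin (5 μM, 1 h, 25 °C), then streptavidin-enriched, digested on bead with trypsin, and run by MudPIT. Light/heavy ratios were normalized to a DMSO/DMSO control. Only SHs with ≥2 quantifiable peptides were kept; mean ± SEM across peptides.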

Assay [2] concerns the target Prolyl endopeptidase (Homo sapiens) (UniProt P48147). As to the kind of experiment: Inhibition of PREP binding to FP-biotin in [12C][14N]-lysine, arginine and [13C6][15N2]-lysine, arginine labeled HEK293T cells at 20 uM after 1 hr by isotopic activity-based protein profiling-MudPIT assay. The assay is classed as cell-based. The conditions noted are these: HEK-293T. The method in brief:
as §1

For assay [3], the target named is Monoacylglycerol lipase ABHD6 (Homo sapiens) (UniProt Q9BV23). As to the kind of experiment: Inhibition of ABHD6 binding to FP-biotin in [12C][14N]-lysine, arginine and [13C6][15N2]-lysine, arginine labeled HEK293T cells at 20 uM after 1 hr by isotopic activity-based protein profiling-MudPIT assay. It is filed as cell-based. The conditions noted are these: HEK-293T. The method in brief:
as §1

The target of assay [4] is Platelet-activating factor acetylhydrolase IB subunit alpha1 (Homo sapiens) (UniProt Q15102). As to the kind of experiment: Inhibition of PAFAH1B3 binding to FP-biotin in [12C][14N]-lysine, arginine and [13C6][15N2]-lysine, arginine labeled HEK293T cells at 20 uM after 1 hr by isotopic activity-based protein profiling-MudPIT assay. It is filed as cell-based. The conditions noted are these: HEK-293T. The method in brief: as §1
Chain of Platelet-activating factor acetylhydrolase IB subunit alpha1 (Homo sapiens) (Q15102 whole entry): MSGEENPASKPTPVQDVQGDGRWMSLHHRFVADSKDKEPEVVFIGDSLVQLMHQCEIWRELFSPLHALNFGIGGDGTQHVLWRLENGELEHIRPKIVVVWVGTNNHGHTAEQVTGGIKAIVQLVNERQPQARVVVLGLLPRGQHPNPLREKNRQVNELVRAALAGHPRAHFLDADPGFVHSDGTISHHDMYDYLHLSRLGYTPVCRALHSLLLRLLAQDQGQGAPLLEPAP

The target of assay [5] is T1, Protein phosphatase methylesterase 1 (Homo sapiens) (UniProt Q9Y570).
T1 sequence (whole entry): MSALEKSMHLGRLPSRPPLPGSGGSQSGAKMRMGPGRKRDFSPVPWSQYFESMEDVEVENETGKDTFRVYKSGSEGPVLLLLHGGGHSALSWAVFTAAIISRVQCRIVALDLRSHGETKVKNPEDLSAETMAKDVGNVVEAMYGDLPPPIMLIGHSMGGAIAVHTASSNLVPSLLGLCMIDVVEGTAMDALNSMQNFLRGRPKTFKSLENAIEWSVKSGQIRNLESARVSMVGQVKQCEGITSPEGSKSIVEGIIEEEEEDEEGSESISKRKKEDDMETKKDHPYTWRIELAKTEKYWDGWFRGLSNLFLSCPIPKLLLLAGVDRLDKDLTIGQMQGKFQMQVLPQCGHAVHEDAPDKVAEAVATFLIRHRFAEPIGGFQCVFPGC
In words: Inhibition of PME1 overexpressed in HEK293T cells assessed as reduction in demethylated PP2A level at 20 uM after 1 hr by Western blot analysis relative to control. Conditions: HEK-293T. The assay is classed as cell-based. The method in brief: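 HEK 293T cells, either stably overexpressing PME-1 or untransfected, treated in medium for 1 h at 37 °C. Total cell extract (2 mg/mL) run on reducing SDS-PAGE (10%) and blotted with demethylated-specific (4b7), methylated-specific (2A10) and total PP2A antibodies, imaged by infrared fluorescence. Mean ± SEM, n = 3, compared against DMSO-treated cells.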
In general terms: Immunoblotting shows a protein as a band on a membrane.

Assay [6] deals with Diacylglycerol lipase-beta (Homo sapiens) (UniProt Q8NCG7). As to the kind of experiment: Inhibition of DAGLB binding to FP-biotin in [12C][14N]-lysine, arginine and [13C6][15N2]-lysine, arginine labeled HEK293T cells at 20 uM after 1 hr by isotopic activity-based protein profiling-MudPIT assay. It is filed as cell-based. The conditions noted are these: HEK-293T. A digest of the protocol: as §1

The target in assay [7] is Acylamino-acid-releasing enzyme (Homo sapiens) (UniProt P13798). As to the kind of experiment: Inhibition of APEH binding to FP-biotin in [12C][14N]-lysine, arginine and [13C6][15N2]-lysine, arginine labeled HEK293T cells at 20 uM after 1 hr by isotopic activity-based protein profiling-MudPIT assay. The assay is classed as cell-based. The conditions noted are these: HEK-293T. A digest of the protocol: as §1
Chain of Acylamino-acid-releasing enzyme (Homo sapiens) (P13798 whole entry): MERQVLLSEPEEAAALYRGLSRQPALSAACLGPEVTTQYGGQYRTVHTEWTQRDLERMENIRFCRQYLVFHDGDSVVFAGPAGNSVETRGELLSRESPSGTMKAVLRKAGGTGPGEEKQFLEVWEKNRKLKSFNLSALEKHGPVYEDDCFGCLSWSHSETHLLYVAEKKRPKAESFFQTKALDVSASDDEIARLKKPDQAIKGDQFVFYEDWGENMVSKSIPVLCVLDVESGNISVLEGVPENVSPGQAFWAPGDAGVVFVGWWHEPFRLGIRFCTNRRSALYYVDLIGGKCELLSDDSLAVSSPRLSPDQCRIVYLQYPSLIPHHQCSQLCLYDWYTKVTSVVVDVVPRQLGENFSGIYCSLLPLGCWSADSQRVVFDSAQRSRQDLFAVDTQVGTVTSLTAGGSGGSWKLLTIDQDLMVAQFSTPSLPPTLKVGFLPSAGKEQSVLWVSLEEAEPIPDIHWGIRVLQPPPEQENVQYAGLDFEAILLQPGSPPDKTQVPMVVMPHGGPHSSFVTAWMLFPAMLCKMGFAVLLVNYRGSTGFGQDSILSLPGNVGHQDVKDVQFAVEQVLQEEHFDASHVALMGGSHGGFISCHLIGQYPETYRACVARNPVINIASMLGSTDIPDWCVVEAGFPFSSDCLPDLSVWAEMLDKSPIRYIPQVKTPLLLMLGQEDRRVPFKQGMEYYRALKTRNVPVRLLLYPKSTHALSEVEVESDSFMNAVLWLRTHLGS

Assay [8] deals with Prolyl endopeptidase-like (Homo sapiens) (UniProt Q4J6C6). As to the kind of experiment: Inhibition of PREPL binding to FP-biotin in [12C][14N]-lysine, arginine and [13C6][15N2]-lysine, arginine labeled HEK293T cells at 20 uM after 1 hr by isotopic activity-based protein profiling-MudPIT assay. It is filed as cell-based. Conditions: HEK-293T. The method in brief: as §1
In assay [9] the test system is HEK-293T. As to the kind of experiment: Effect on sulfonate ester-Rh labeled soluble proteome in HEK293T cells at 100 uM incubated for 1 hr before proteome labeling measured after 1 hr relative to control. It is filed as cell-based. Conditions: Homo sapiens. The method in brief: (§2)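 HEK 293T cells (DMEM, 10% FBS, 37 °C, 5% CO2) given compound in medium for 1 h at 37 °C, washed, scraped, sonicated in PBS pH 7.5. Soluble fraction diluted to 1 mg/mL protein in PBS, labeled with CA-rhodamine or SE-rhodamine (5 μM, 1 h, 25 °C), run on reducing SDS-PAGE (10%), and band intensities read by in-gel fluorescence against DMSO-treated samples.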

For assay [10], the target named is Calcium-independent phospholipase A2-gamma (Homo sapiens) (UniProt Q9NP80). As to the kind of experiment: Inhibition of PNPLA8 binding to FP-biotin in [12C][14N]-lysine, arginine and [13C6][15N2]-lysine, arginine labeled HEK293T cells at 20 uM after 1 hr by isotopic activity-based protein profiling-MudPIT assay. The conditions noted are these: HEK-293T. It is filed as cell-based. The method in brief:
as §1

Assay [11] has as its target Platelet-activating factor acetylhydrolase IB subunit alpha2 (Homo sapiens) (UniProt P68402). In words: Inhibition of PAFAH1B2 binding to FP-biotin in [12C][14N]-lysine, arginine and [13C6][15N2]-lysine, arginine labeled HEK293T cells at 20 uM after 1 hr by isotopic activity-based protein profiling-MudPIT assay. Conditions: HEK-293T. It is filed as cell-based. A digest of the protocol: as §1

Assay [12] concerns HEK-293T. As to the kind of experiment: Effect on chloroacetamide-Rh labeled soluble proteome in HEK293T cells at 100 uM incubated for 1 hr before protein labeling measured after 1 hr relative to control. It is filed as cell-based. The conditions noted are these: Homo sapiens. The method in brief: as §2
Assay [13] deals with Acyl-coenzyme A thioesterase 1 (Homo sapiens) (UniProt Q86TX2). As to the kind of experiment: Inhibition of ACOT1 binding to FP-biotin in [12C][14N]-lysine, arginine and [13C6][15N2]-lysine, arginine labeled HEK293T cells at 20 uM after 1 hr by isotopic activity-based protein profiling-MudPIT assay. The assay is classed as cell-based. Conditions: HEK-293T. A digest of the protocol:
as §1

Assay [14] deals with Dipeptidyl peptidase 8 (Homo sapiens) (UniProt Q6V1X1). As to the kind of experiment: Inhibition of DPP8 binding to FP-biotin in [12C][14N]-lysine, arginine and [13C6][15N2]-lysine, arginine labeled HEK293T cells at 20 uM after 1 hr by isotopic activity-based protein profiling-MudPIT assay. Conditions: HEK-293T. The assay is classed as cell-based. A digest of the protocol: as §1
Chain of Dipeptidyl peptidase 8 (Homo sapiens) (Q6V1X1 whole entry, looked up): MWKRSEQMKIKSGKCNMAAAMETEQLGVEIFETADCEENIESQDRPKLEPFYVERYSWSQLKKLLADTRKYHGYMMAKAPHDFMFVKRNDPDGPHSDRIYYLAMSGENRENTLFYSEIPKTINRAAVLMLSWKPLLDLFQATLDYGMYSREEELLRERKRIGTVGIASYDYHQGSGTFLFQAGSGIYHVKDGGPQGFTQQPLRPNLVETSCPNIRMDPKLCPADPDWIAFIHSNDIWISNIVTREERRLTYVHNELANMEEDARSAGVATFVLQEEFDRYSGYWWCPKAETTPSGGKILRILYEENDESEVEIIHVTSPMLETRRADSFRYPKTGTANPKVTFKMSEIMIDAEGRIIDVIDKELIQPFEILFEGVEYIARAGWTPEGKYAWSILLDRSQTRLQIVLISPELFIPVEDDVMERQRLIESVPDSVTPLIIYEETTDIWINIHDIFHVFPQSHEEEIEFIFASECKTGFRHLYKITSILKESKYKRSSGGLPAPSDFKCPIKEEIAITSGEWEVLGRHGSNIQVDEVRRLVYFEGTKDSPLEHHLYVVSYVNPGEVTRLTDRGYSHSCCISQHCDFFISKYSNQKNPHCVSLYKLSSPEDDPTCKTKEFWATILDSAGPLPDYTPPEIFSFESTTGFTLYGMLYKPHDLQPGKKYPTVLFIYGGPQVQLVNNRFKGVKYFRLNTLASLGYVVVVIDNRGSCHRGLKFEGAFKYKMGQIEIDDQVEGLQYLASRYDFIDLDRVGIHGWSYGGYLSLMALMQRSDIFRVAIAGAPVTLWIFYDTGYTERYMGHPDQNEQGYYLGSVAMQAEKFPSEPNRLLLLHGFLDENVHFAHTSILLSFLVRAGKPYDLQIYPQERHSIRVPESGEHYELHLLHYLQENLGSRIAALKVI

The target of assay [15] is Acyl-coenzyme A thioesterase 2, mitochondrial (Homo sapiens) (UniProt P49753). In words: Inhibition of ACOT2 binding to FP-biotin in [12C][14N]-lysine, arginine and [13C6][15N2]-lysine, arginine labeled HEK293T cells at 20 uM after 1 hr by isotopic activity-based protein profiling-MudPIT assay. The assay is classed as cell-based. The conditions noted are these: HEK-293T. A digest of the protocol:
as §1

Assay [16] addresses T1, Protein phosphatase methylesterase 1 (Homo sapiens). Conditions: HEK-293T, 50 uM.

Chain of Acyl-coenzyme A thioesterase 1 (Homo sapiens) (Q86TX2 whole entry): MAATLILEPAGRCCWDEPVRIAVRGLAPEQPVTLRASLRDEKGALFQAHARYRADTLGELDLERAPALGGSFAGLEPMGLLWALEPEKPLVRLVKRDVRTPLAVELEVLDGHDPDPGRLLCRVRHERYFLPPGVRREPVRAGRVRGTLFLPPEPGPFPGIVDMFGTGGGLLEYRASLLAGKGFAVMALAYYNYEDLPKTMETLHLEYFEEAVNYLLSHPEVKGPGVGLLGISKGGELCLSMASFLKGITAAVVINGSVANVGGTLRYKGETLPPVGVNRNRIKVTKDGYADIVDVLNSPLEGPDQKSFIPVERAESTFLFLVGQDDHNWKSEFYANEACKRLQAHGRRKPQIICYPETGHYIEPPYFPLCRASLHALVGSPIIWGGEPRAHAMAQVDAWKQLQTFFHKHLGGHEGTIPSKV
Chain of Calcium-independent phospholipase A2-gamma (Homo sapiens) (Q9NP80 whole entry): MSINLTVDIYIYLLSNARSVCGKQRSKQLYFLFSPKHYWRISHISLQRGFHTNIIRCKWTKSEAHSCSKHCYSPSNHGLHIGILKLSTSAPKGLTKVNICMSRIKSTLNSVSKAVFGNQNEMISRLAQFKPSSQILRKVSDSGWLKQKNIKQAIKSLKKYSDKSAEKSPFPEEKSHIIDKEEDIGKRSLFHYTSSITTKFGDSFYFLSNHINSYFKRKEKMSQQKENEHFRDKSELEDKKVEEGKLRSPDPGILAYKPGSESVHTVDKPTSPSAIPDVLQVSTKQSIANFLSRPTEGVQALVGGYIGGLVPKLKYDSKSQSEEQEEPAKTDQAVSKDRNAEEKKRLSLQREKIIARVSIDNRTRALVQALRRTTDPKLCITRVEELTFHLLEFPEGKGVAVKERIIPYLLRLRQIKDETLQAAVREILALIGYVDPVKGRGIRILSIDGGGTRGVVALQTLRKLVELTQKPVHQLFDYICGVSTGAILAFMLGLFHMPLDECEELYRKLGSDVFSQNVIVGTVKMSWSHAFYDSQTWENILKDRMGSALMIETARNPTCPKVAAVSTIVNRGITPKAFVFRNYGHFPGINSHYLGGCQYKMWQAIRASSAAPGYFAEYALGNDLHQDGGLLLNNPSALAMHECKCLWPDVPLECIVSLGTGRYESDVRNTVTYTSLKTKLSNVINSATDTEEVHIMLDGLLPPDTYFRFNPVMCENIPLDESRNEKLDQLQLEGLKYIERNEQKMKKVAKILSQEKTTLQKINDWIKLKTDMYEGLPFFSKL
Chain of Prolyl endopeptidase (Homo sapiens) (P48147 whole entry): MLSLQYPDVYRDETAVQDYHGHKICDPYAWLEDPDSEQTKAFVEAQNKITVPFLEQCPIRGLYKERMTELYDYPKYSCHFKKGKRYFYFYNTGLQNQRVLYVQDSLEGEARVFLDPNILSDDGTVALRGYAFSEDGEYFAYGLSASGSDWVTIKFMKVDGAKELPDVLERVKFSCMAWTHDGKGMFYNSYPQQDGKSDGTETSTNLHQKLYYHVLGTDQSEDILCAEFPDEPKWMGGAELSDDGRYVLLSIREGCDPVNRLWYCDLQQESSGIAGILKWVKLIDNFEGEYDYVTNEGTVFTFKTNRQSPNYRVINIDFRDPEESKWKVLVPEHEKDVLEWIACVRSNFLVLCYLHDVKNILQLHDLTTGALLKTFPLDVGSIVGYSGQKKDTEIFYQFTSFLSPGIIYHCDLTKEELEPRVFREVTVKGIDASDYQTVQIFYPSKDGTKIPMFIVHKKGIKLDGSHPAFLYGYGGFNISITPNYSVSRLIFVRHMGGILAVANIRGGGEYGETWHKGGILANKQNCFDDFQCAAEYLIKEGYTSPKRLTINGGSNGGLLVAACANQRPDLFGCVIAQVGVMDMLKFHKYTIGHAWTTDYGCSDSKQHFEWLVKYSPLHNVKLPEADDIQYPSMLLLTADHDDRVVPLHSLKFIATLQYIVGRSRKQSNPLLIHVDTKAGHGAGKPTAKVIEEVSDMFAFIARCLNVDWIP
Chain of Acyl-protein thioesterase 1 (Homo sapiens) (O75608 whole entry): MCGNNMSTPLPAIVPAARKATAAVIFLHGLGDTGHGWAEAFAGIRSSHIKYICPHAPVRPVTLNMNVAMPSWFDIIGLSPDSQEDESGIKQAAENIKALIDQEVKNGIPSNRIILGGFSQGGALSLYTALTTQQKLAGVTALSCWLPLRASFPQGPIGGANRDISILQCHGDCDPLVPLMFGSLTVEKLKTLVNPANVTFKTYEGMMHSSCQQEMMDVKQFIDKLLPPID
Chain of Monoacylglycerol lipase ABHD6 (Homo sapiens) (Q9BV23 whole entry): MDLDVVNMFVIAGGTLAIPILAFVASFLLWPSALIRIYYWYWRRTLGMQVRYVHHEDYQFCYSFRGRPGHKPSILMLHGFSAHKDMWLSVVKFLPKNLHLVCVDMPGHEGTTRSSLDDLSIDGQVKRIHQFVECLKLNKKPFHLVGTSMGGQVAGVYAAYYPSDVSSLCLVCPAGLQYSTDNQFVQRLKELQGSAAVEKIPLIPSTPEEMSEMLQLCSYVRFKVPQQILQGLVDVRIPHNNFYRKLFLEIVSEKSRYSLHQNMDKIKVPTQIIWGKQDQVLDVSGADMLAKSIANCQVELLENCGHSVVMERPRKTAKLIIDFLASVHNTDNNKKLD
Chain of Acyl-coenzyme A thioesterase 2, mitochondrial (Homo sapiens) (P49753 whole entry): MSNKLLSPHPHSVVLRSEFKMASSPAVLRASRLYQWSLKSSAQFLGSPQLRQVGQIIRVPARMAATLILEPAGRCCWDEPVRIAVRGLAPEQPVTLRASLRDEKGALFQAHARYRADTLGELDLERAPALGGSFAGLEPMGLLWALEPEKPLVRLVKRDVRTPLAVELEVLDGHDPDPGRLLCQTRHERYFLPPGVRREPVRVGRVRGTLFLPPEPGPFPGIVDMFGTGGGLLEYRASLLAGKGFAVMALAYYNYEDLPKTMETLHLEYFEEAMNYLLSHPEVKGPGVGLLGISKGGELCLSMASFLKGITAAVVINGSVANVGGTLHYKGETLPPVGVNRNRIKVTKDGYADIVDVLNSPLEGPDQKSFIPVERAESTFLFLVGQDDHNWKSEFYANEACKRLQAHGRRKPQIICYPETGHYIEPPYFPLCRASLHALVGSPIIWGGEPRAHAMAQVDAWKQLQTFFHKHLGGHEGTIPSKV

As a reminder, the inhibition is the share of the control response that was lost under treatment. For `N#C/C(=C\c1cccn1S(=O)(=O)c1cccc([N+](=O)[O-])c1)S(=O)(=O)c1ccc(F)cc1`, the inhibition result in [1], in assay [2], in assay [3], in [4], in assay [6] and in assay [7] was “inactive” throughout. For the same molecule, the inhibition entry in assay [8], in [10], in assay [11], in [13], in [14] and in assay [15] was “inactive” each time. Moreover, the inhibition in assay [5] stood at 80%. For the same molecule, the outcome with HEK-293T [9] and in the assay with HEK-293T [12] was inactive. Also, the inhibition result in assay [16] was “Active”.

For the origin of these results see ChEMBL document CHEMBL2203175, “Discovery and optimization of sulfonyl acrylonitriles as selective, covalent inhibitors of protein phosphatase methylesterase-1” (J Med Chem, 2011).
